Assay outcomes (PubChem BioAssay)
pPAFAH FP inh: inhibitors of human plasma PAF acetylhydrolase (pPAFAH); Q13093; inhibition, % at 3.39 µM; 1.5% of 330,000 active; recombinant pPAFAH, FP-rhodamine probe fluorescence polarization;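 active = inhibition above the mean inhibition across the screen plus 3 SD, cut at about 25% in these data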;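 also: inhibitors block binding of the rhodamine activity-based probe so polarization drops; 0% = enzyme with DMSO and 100% = wells lacking pPAFAH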
Target sequence (Q13093 whole entry, looked up): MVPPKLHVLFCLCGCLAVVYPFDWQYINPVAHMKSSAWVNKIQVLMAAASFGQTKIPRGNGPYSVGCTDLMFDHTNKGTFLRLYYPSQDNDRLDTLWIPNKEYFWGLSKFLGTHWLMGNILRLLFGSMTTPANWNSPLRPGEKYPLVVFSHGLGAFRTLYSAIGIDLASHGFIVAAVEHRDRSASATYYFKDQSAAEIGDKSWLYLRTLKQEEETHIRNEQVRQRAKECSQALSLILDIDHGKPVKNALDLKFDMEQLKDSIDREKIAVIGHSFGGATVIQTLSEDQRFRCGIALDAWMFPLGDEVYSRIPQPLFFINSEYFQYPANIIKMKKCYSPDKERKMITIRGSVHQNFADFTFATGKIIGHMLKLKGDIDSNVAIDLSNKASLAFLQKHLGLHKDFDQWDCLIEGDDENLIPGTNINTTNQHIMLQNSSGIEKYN
PAFAH1B3 inh: inhibitors of human PAFAH1B3. AID 492972. 0.28% of 340,000 active. recombinant PAFAH1B3, FP-rhodamine probe, fluorescence polarization. Q15102. inhibition, % at 3.39 µM;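 active = inhibition above the screen-wide average of all tested compounds plus 3 SD, cut at about 25% in these data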;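 also: 0% = enzyme with DMSO only and 100% = wells lacking PAFAH1B3 protein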
PAFAH2 FP inh: PAFAH2 (human) inhibition; Q99487; recombinant PAFAH2, FP-rhodamine activity probe, fluorescence polarization; inhibition, % at 3.39 µM; 0.99% of 340,000 active; AID 492956;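 active = inhibition above the mean over all tested compounds plus 3 SD, cut at about 30% in these data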;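 also: inhibitors block probe labeling of enzyme so polarization drops; 0% = enzyme with DMSO and 100% = wells lacking PAFAH2 protein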
PAFAH1B2 FP inh: inhibitors of human PAFAH1B2. P68402. recombinant PAFAH1B2, FP-rhodamine activity probe, fluorescence polarization. inhibition, % at 3.39 µM. 1.2% of 340,000 active. AID 492953;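 active = inhibition above the mean of all tested compounds plus 3 SD, cut at about 24% in these data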;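 also: 0% = enzyme with DMSO and 100% = wells lacking PAFAH1B2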
Target sequence (P68402 whole entry, looked up): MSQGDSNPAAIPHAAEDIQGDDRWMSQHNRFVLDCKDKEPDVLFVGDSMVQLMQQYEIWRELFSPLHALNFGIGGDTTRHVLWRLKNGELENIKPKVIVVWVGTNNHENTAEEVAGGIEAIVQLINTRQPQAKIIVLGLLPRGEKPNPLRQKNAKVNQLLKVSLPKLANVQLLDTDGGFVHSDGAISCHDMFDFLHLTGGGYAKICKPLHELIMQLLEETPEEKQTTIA
Apaf1 inhib: human Apaf-1 inhibition; O14727; reconstituted apoptosome caspase-3 activity, DEVD-Rh110 fluorescence; inhibition, % at 20 µM; 0.71% of 330,000 active; active = inhibition of at least 40% at 20 µM;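 also: plate controls were DMSO wells for no effect and DEVD-CHO caspase inhibitor wells for full effect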
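Material: reconstituted apoptosome with Apaf-1, cytochrome c, caspase-9, procaspase-3, dATP. Technique: Rh110 fluorescence intensity. Buffer or medium: pH 7.5 Hepes buffer with CHAPS, BSA, DTT. Times: 30 min plus 50 min, RT.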
Apaf-1 inh conf: Apaf-1 inhibition, single-dose confirmed | 25% of 1,800 active | shares compounds with Apaf1 inhib | inhibition, % at 20 µM | reconstituted apoptosome, caspase-3 DEVD-Rh110 fluorescence | AID 504614;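 active = mean inhibition of at least 40% at 20 µM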;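 also: plate controls were DMSO wells for no effect and DEVD-CHO caspase inhibitor control wells for full effect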
Rh110 interf inh: interferes with Rh110 fluorescence, flagging false Apaf-1 inhibitors | activation (fluorescence interference), % at 20 µM | shares compounds with Apaf1 inhib | Rh110 fluorescence interference, quenched caspase reaction | 1,800 tested, under 10 active;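 active = signal rise of 40% or more at 20 µM, treated as a fluorescence artifact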
Fluor interf inh: Apaf-1 inhibitor counter-screen fluorescence artifact | shares compounds with Apaf1 inhib | fluorescence interference counterscreen, Apaf-1 assay format | 460 tested, under 10 active | IC50, µM; call rule not given here
* = called active by the depositor; / = not tested or not shown. In the library only some 3.1% were active in any assay of this set; here they are far more common.

SMILES	pPAFAH FP inh	PAFAH1B3 inh	PAFAH2 FP inh	PAFAH1B2 FP inh	Apaf1 inhib	Apaf-1 inh conf	Rh110 interf inh	others
O=C(COc1cccnc1[N+](=O)[O-])Nc1c(Cl)cccc1Cl	4.9	-3.4	-1.8	2.6	5.9	/	/
CCOC(=O)N1CCC(NC(=O)CN2C(=O)CSc3ncccc32)CC1	3.2	0.8	-1.3	-0.5	62.8*	7.8	1.5
Clc1nssc1=Nc1ccc(Br)cc1	/	7.4	1.9	6.2	/	/	/
CCOc1ccc(S(=O)(=O)Nc2cc(SCC(=O)O)c(O)c3ccccc23)cc1	/	23.4	21.1	16.0	/	/	/
CCN(CC(=O)Nc1c(F)cccc1F)C(=O)c1ccc2c(c1)OCO2	4.6	-5.2	0.5	5.4	20.6	/	/
CCCCNC1=CC(=O)C(=O)c2ccccc21	4.2	25.3	7.8	2.4	95.5*	83.9*	2.8	Fluor interf inh=>100
CCN1/C(=C/c2ccc3cc(C)ccc3[n+]2CC)Sc2ccc3sccc3c21	8.5	-13.1	-18.4	-10.4	62.2*	59.7*	-9.1	Fluor interf inh=>100
CCOC(=O)CCCCC1C(CCCC(=O)OCC)C=NN1C (stereo not drawn)	/	10.2	6.0	4.3	/	/	/
CN(CC(=O)Nc1ccc(Cl)cc1)C(=O)c1sccc1-c1ccccc1	-2.0	-1.1	-3.7	11.0	45.9*	33.9	5.6
Cn1cc(/C=C2\SC(=O)NC2=S)c2ccccc21	18.5	8.5	17.9	11.0	29.8	/	/
Fc1ccc(-c2ccc3c(c2)C2CC3CCN2Cc2ccc3c(c2)OCO3)cc1 (stereo not drawn)	/	7.2	-8.2	2.1	/	/	/
Cc1[nH]n(-c2cccc3ccccc23)c(=O)c1/C=N/NC(=O)c1cccc([N+](=O)[O-])c1	16.4	12.6	6.5	-1.4	16.4	/	/
O=C(c1ccccc1)c1ccc(OCC(O)CNC2CCCc3ccccc32)cc1 (stereo not drawn)	3.4	4.0	6.2	4.7	51.7*	19.8	10.3
CCOC(=O)c1c(-c2ccccc2)csc1NC(=O)C1CCCO1 (stereo not drawn)	0.5	-5.7	-2.2	-6.8	4.3	/	/
C#CCOCCOCCOCCNc1nc(N2CCN(C(=O)CCCCCCCCCCNC(=O)Cn3cc(C[C@@H](C)O)nn3)CC2)nc(N2CCN(C(=O)CCCCCCCCCCNC(=O)[C@H](CCCN=C(N)N)n3cc(C[C@@H](C)CC)nn3)CC2)n1	5.7	2.8	-4.2	-6.0	62.0*	36.2	5.9
CSc1ccc(C(=O)Nc2cc(S(=O)(=O)N3CCOCC3)ccc2N2CCOCC2)cc1[N+](=O)[O-]	/	1.7	9.1	-0.6	/	/	/
COc1ccc(-c2sc(Nc3ccc(F)c(F)c3F)nc2CCC(=O)NN)cc1	10.0	4.1	-9.9	0.9	19.3	/	/
CCCc1nnc(SCC(=O)NC2CC2)n1C	5.0	4.5	-10.3	6.4	-5.3	/	/
COc1ccc(-c2cc3c(nn2)-c2ccccc2C3=O)cc1	9.2	3.1	4.3	-0.4	77.3*	12.8	3.9
COc1ccc2cc1Oc1ccc(cc1)C[C@H]1c3cc(c(OC)cc3CCN1C)Oc1c(OC)c(OC)cc3c1[C@H](C2)N(C)CC3	0.6	-4.4	-6.5	-5.4	32.0	/	/
CC1=NN(c2cccc(Cl)c2)C(=O)C1	-4.3	8.3	4.2	7.8	74.8*	21.0	6.0
COC(=O)CCC(=O)OC1(C)C(=O)C=C2C=C(C3CC3)N(CCCCO)C=C2C1=O (stereo not drawn)	10.7	8.6	-1.7	7.9	63.7*	57.9*	2.2	Fluor interf inh=>100
Cc1cc(SCC2=NNC(=O)C2)c(Cl)cc1Cl	28.0*	9.7	-6.6	4.4	47.1*	33.4	-1.5
O=C(c1ccccc1)c1coc2c1C(=O)c1ccccc1C2=O	0.7	28.6*	47.6*	2.9	63.6*	69.5*	6.5	Fluor interf inh=>100
CCc1ccc(/C=C2\Oc3cc(OS(C)(=O)=O)ccc3C2=O)cc1	6.6	1.7	1.0	1.6	16.0	/	/
SMILES	pPAFAH FP inh	PAFAH1B3 inh	PAFAH2 FP inh	PAFAH1B2 FP inh	Apaf1 inhib	Apaf-1 inh conf	Rh110 interf inh	others
COc1ccc(C(=O)N2CCCC(CCC(=O)N3CCN(c4ccccn4)CC3)C2)cc1 (stereo not drawn)	20.4	3.2	3.6	0.0	6.4	/	/
CN1/C(=N\O)c2cccc3cccc1c23	7.3	0.6	5.9	5.8	86.2*	20.0	-0.1
CCCc1ccc2oc(C(=O)NCCc3nc(C(=O)OCC)cs3)c(C)c2c1	/	-3.3	2.9	6.3	40.8*	21.1	11.6
Cn1nc(-c2ccccn2)nc2c(=O)n(C)c(=O)nc1-2	12.0	68.3*	59.5*	32.3*	98.1*	100.3*	-1.2	Fluor interf inh=>100
Nc1ccc2c(c1)C(=O)c1ccc(N)cc1-2	/	4.5	6.5	3.0	/	/	/
CC1=NN(c2ccc(C(=O)O)c(N)c2)C(=O)C1	18.6	14.2	-1.5	4.3	62.1*	6.8	-2.4
COc1ccc(NC(=O)COC(=O)c2cc(OC)c(OC)c(OC)c2)c([N+](=O)[O-])c1	7.2	6.7	-1.2	4.6	-12.0	/	/
COc1cccc2cc(C(=O)NCc3ccc(Cl)cc3)c(=N)oc12	5.6	-0.8	-0.6	5.8	41.6*	24.1	10.7
CCOC(=O)c1nn(-c2ccccc2C)c(=O)c2c(N)scc12	3.7	-2.7	-6.0	3.1	46.7*	12.4	-14.8
COc1cc(N)c(Cc2nccc3cc(OC)c(OC)cc23)cc1OC	6.9	0.3	-2.5	8.2	47.5*	24.7	-0.1
Clc1ccc(N=c2ssnc2Cl)nc1	5.4	20.6	12.3	3.9	54.7*	66.9*	3.0	Fluor interf inh=>100
Oc1ccc(Br)cc1/C=N/n1c(C2CCCCC2)n[nH]c1=S	4.9	8.3	11.4	4.2	22.1	/	/
C/C=C(\C)C(=O)NCCN1C2=NC[C@@H](Cc3ccccc3)N2C[C@H]1Cc1ccc(O)cc1	6.4	-2.1	-0.9	-4.2	13.0	/	/
Cc1ccc(S(=O)(=O)N2CCOCC2)cc1C(=O)OCC(=O)c1ccc[nH]1	10.7	6.3	10.7	3.2	4.2	/	/
COc1cc(C#N)ccc1OC(=O)C1CCN(C(=O)c2ccc(F)cc2)CC1	5.3	-1.9	-0.7	-2.8	-0.2	/	/
CCCCCCCCCCOC(=O)Cn1c(COc2ccccc2C)[n+](C)c2ccccc21	8.4	-3.4	3.8	1.4	80.8*	83.0*	24.7	Fluor interf inh=>100
CN(c1ccccc1)S(=O)(=O)c1nnc(NC(=O)COc2ccccc2)s1	10.9	12.4	-2.7	14.7	0.4	/	/
CCCCC(CC)CN1C(=O)/C(=C/c2ccncc2)SC1=S (stereo not drawn)	-2.4	0.0	6.6	10.4	41.9*	17.2	9.7
O=C1c2ccccc2-c2nnc(-c3ccccc3)cc21	10.5	7.7	10.2	0.4	71.3*	18.3	7.0
Cc1ccc(C(=O)N2CCCCCC2)cc1S(=O)(=O)Nc1ccccc1	/	-5.6	9.3	13.5	12.2	/	/
CCOc1ccc(C(=O)NC2C(=O)N3C(C(=O)O)=C(COC(C)=O)CSC23)cc1OCC (stereo not drawn)	/	4.4	-5.1	3.8	-5.7	/	/
